One compound from ChEMBL document CHEMBL3352597, “Heck products of parthenolide and melampomagnolide-B as anticancer modulators that modify cell cycle progression” (Eur J Med Chem, 2014) can be followed below.

Assay type in all cases: functional
A short description of assay [1]: Anticancer activity against human MOLT4 cells. In outline:
(§1)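 NCI 60 human cancer cell line panel, multiple-dose testing at five concentrations (10^-4, 10^-5, 10^-6, 10^-7 and 10^-8 M). Dose-response curves plot cytotoxic effect against log10 of drug concentration for each cell line. GI50 is the molar concentration giving 50% growth inhibition; LC50 is the concentration killing 50% of cells.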

Assay [2] in a line: Anticancer activity against human COLO205 cells. In outline:
as §1

In the next assay the test system is Malme-3M. Description: Anticancer activity against human MALME-3M cells. In outline: as §1
The next assay relates to SNB-75. Description: Anticancer activity against human SNB75 cells. In outline: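 NCI 60 human tumour cell line screen. A single-concentration pre-screen was run at 10^-5 M. Compounds selected from it were then tested at five concentrations, 10^-4 to 10^-8 M. Dose-response curves plotted cytotoxic effect against log10 of the drug concentration for each cell line. GI50 is the molar concentration giving 50% growth inhibition, and LC50 the concentration killing 50% of cells.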

In another assay the test system is HT-29. Description: Anticancer activity against human HT-29 cells. In outline: as §1
Another assay deals with MDA-MB-231. Kind of assay: Anticancer activity against human MDA-MB-231 cells. In outline: as §1
Where [3] appears, read: read-out: LC50 (the source's name).

As for `C/C1=C\CC[C@@]2(C)O[C@@H]2[C@H]2OC(=O)/C(=C/c3ccsc3)[C@@H]2CC1`, the concentration for 50% growth inhibition (GI50) in assay [1] (MOLT-4) was found to be 25.7 µM; in assay [2] (COLO 205), 22.6 µM; in the assay on Malme-3M it was 22.5 µM; in the assay on SNB-75, 21.5 µM; in the assay on HT-29, 27 µM; with MDA-MB-231, 16 µM. Further, the CC50 was over 100 µM in assay [1] (MOLT-4, read-out: LC50 (the source's name)); 90.9 µM in assay [2] (COLO 205, read-out: LC50 (the source's name)); over 100 µM with Malme-3M (setting [3]); over 100 µM in the assay on SNB-75 (setting [3]); over 100 µM in the assay with HT-29 (setting [3]). In the assay with MDA-MB-231, this compound registered an LC50 (concentration killing 50% of cells) of 81.8 µM.

As usually defined, the GI50 is the concentration at which growth is held to half of that of the control.
